High-throughput results deposited in PubChem by The Scripps Research Institute Molecular Screening Center.
SIAE inh: inhibitors of human sialic acid acetylesterase SIAE; SIAE FP-Rh probe binding, fluorescence polarization; inhibition, % at 9.66 µM; actives 0.69% (n = 370,000); AID 1053197;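 active = inhibition above a cutoff: mean of compounds within the control limits plus 3 SD of those, cut at about 17% in these data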
Tn7 DDE FP: disrupts Tn7 cyclic peptide binding to fibrin D-Dimer-E complex; P02675; FP displacement of FITC-Tn7 peptide from fibrin DD(E); 0% = median of compound wells per plate; inhibition, % at 8.3 µM; actives 0.13% (n = 370,000);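 active = inhibition above the mean of compounds falling within the control limits plus 3 SD of them, cut at about 14% in these data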
Target sequence (P02675 whole entry, looked up): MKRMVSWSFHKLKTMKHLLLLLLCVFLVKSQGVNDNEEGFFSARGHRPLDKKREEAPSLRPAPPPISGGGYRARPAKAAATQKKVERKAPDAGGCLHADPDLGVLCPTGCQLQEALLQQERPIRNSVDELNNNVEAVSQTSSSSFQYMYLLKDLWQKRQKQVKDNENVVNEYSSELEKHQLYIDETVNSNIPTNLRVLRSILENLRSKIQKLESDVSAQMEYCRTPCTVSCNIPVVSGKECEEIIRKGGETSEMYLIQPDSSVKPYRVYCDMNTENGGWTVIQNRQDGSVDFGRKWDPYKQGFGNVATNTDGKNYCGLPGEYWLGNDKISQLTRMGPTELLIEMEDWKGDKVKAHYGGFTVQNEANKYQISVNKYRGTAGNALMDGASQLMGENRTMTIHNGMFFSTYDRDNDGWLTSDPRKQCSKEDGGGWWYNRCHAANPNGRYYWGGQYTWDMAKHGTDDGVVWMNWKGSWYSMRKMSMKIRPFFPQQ
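Assay system: Human fibrin DD(E) protein | Medium: Tris buffer with calcium and detergent, pH 7.8 | Reagent: 0.1 µM fluorescent Tn7 | Compound dosing: Single point at 8.3 µM | Times: 10 min preincubation, 3 h with tracer, room temperature | Detection: Fluorescence polarization of the labelled Tn7 tracer | Controls: Aha-Tn7 high control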
DDE Tn6 FP inh: inhibitors of Tn6 peptide binding to human fibrin DD(E). P02675. Fibrin DD(E) TRITC-Tn6 fluorescence polarization displacement. inhibition, % at 8.3 µM. actives 0.21% (n = 370,000). AID 720509;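 active = inhibition above a per-campaign cutoff: mean of compounds within control limits plus 3 SD, cut at about 15% in these data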
HTRA1 inhibitor: blocks human HTRA1 serine peptidase; inhibition, % at 5.96 µM; recombinant HTRA1, FP-rhodamine activity-based probe, fluorescence polarization; AID 504803; Q92743; actives 0.5% (n = 340,000); in the data active = inhibition above about 36%
TCR-CD3 inh: blocks the human TCR-CD3 interaction; AID 651800; TAMRA-labeled TCR probe fluorescence, biochemical; actives 0.37% (n = 360,000); inhibition, % at 9.4 µM; in the data active = inhibition above about 19%;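 also: recombinant mutant TCR 2C K166C tagged with TAMRA read by polarization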
mABHD4 FP: ABHD4 (mouse) inhibition, primary FP screen | inhibition, % at 8.92 µM | actives 0.54% (n = 370,000) | purified mABHD4, FP-Rh probe fluorescence polarization | Q8VD66;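 active = inhibition exceeding the mean over every tested compound plus 3 SD, cut at about 30% in these data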
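system = mouse ABHD4 enzyme, wild type | medium = HEPES pH 7.0, NaCl, Pluronic buffer | also added = FP-Rh probe | incubation = Enzyme–compound pre-incubation 45 min, then probe 60 min, both 25 °C | technique = fluorescence polarization, excitation 525 nm, emission 598 nm, BODIPY TMR filters | controls = S159A mutant high control, sample median low control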
SIAE inh conf: human SIAE inhibition, confirmation. shares compounds with SIAE inh. SIAE FP-Rh activity-based probe, fluorescence polarization. inhibition, % at 9.66 µM. actives 13% (n = 2,300). AID 1117263;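 active = mean inhibition of the replicates above the hit cutoff set in the primary screen, cut at about 17% in these data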;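 also: inhibitors lower polarization as more probe stays unbound to SIAE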
A number is an active result. Only some compounds are listed: those with a hit (about 1.8% of all), similar ones and a draw of the others.

Results for NC(=O)[C@@H]1CCCN1C(=O)[C@@H](Cc1ccccc1)NC(=O)[C@H]1O[C@@H](n2ccc(=O)[nH]c2=O)[C@H](O)[C@@H]1O ?
SIAE inh: 48.7; Tn7 DDE FP: inactive; DDE Tn6 FP inh: inactive; TCR-CD3 inh: inactive; mABHD4 FP: inactive; SIAE inh conf: 41.4

Results for C=C1CCC[C@]2(C)C[C@H]3OC(=O)C(CNCCN(CC)CC)[C@H]3CC12 (some centres not stated) ?
SIAE inh: 21.8; Tn7 DDE FP: inactive; DDE Tn6 FP inh: inactive; HTRA1 inhibitor: inactive; TCR-CD3 inh: inactive; mABHD4 FP: inactive; SIAE inh conf: inactive

How did CC1=C(c2ccccc2)[N+](=O)C2(CCCC2)N1[O-] do in these assays?
SIAE inh: inactive; Tn7 DDE FP: inactive; DDE Tn6 FP inh: inactive; HTRA1 inhibitor: inactive; TCR-CD3 inh: inactive; mABHD4 FP: inactive

Results for CCOc1cc(N2CCOCC2)c(OCC)cc1NC(=O)CN1C(=O)NC(C)(c2ccc(OC)cc2)C1=O (configuration not stated) ?
SIAE inh: 17.8; Tn7 DDE FP: inactive; DDE Tn6 FP inh: inactive; HTRA1 inhibitor: inactive; TCR-CD3 inh: inactive; mABHD4 FP: inactive; SIAE inh conf: inactive

What do the screens show for `COCCNC(=O)C(c1ccc(O)cc1)N(Cc1ccccc1)C(=O)CCC(=O)Nc1ccccn1` (configuration not stated)?
SIAE inh: 20.4; Tn7 DDE FP: inactive; DDE Tn6 FP inh: inactive; HTRA1 inhibitor: inactive; TCR-CD3 inh: inactive; mABHD4 FP: inactive; SIAE inh conf: inactive

How did COc1cccc(/C=N/Nc2nc3ccccc3[nH]2)c1O do in these assays?
SIAE inh: 17.2; Tn7 DDE FP: inactive; DDE Tn6 FP inh: inactive; HTRA1 inhibitor: inactive; TCR-CD3 inh: inactive; mABHD4 FP: inactive; SIAE inh conf: inactive

What do the screens show for `CCN(C(=O)c1cccc2c1-c1ccccc1C2=O)c1ccccc1`?
SIAE inh: inactive; Tn7 DDE FP: inactive; DDE Tn6 FP inh: inactive; mABHD4 FP: inactive

What do the screens show for `CC(C)NS(=O)(=O)c1ccc(CCC(=O)Nc2ccc3c(c2)OCCO3)cc1`?
SIAE inh: inactive; Tn7 DDE FP: inactive; DDE Tn6 FP inh: inactive; HTRA1 inhibitor: inactive; TCR-CD3 inh: inactive; mABHD4 FP: inactive

How did COc1cc(/C=N/Nc2ccc(Cl)c(C(=O)O)c2)ccc1OC(=O)c1ccco1 do in these assays?
SIAE inh: inactive; Tn7 DDE FP: inactive; DDE Tn6 FP inh: inactive; HTRA1 inhibitor: inactive; TCR-CD3 inh: inactive; mABHD4 FP: inactive

What do the screens show for `COc1cc([N+](=O)[O-])cc(/C=N/NC(=O)c2ccc(C)nc2)c1O`?
SIAE inh: inactive; Tn7 DDE FP: inactive; DDE Tn6 FP inh: inactive; HTRA1 inhibitor: inactive; TCR-CD3 inh: inactive; mABHD4 FP: inactive

How did COc1cc(OC)cc(C(=O)Oc2ccc(/C=N/Nc3nc4ccccc4s3)cc2OC)c1 do in these assays?
SIAE inh: 19; Tn7 DDE FP: inactive; DDE Tn6 FP inh: inactive; HTRA1 inhibitor: inactive; TCR-CD3 inh: inactive; mABHD4 FP: inactive; SIAE inh conf: 17

What do the screens show for `Cc1sc(N/N=C/c2cccnc2)nc1-c1ccccc1`?
SIAE inh: 17.2; Tn7 DDE FP: inactive; DDE Tn6 FP inh: inactive; HTRA1 inhibitor: inactive; TCR-CD3 inh: inactive; mABHD4 FP: inactive; SIAE inh conf: inactive

Results for CCOc1ccc(-n2c(SCC(=O)Nc3ccc(S(=O)(=O)Nc4nccs4)cc3)nnc2-c2ccc(C(C)(C)C)cc2)cc1 ?
SIAE inh: inactive; Tn7 DDE FP: inactive; DDE Tn6 FP inh: inactive; mABHD4 FP: inactive

How did COc1cc(-c2cc(=O)c3ccc(O)cc3o2)cc(OC)c1OC do in these assays?
SIAE inh: inactive; Tn7 DDE FP: inactive; DDE Tn6 FP inh: inactive; TCR-CD3 inh: inactive; mABHD4 FP: inactive

What do the screens show for `CC(=O)N/C(=C\c1ccccc1)C(=O)OCC(=O)Nc1ccc(C)c(S(=O)(=O)N(C)C)c1`?
SIAE inh: 21.4; Tn7 DDE FP: inactive; DDE Tn6 FP inh: inactive; HTRA1 inhibitor: inactive; TCR-CD3 inh: inactive; mABHD4 FP: inactive; SIAE inh conf: inactive

How did CC(=O)N1c2cc(S(=O)(=O)N3CCN(c4ccccc4F)CC3)c(Br)cc2CC1C (configuration not stated) do in these assays?
SIAE inh: inactive; Tn7 DDE FP: inactive; DDE Tn6 FP inh: inactive; mABHD4 FP: inactive

How did O=[N+]([O-])c1ccc(N2CCN(Cc3ccc4c(c3)OCO4)CC2)nc1 do in these assays?
SIAE inh: 23.9; Tn7 DDE FP: inactive; DDE Tn6 FP inh: inactive; HTRA1 inhibitor: inactive; TCR-CD3 inh: inactive; mABHD4 FP: inactive; SIAE inh conf: inactive
